The source of these data is ChEMBL document CHEMBL1122650, “Synthesis and central nervous system properties of 2-[(alkoxycarbonyl)amino]-4(5)-phenyl-2-imidazolines” (J Med Chem, 1984).

The species named for series [1] is Mus musculus. Kind of series: Compound was evaluated for maximal electroshock antagonism (MES) against mice. The format is functional. The gist of the method: (§1)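 Male HLa (ICR) BR mice, groups of eight to ten, dosed ip (aqueous solution) 15 min before transcorneal electroshock (50 mA, 0.2 s). End point: abolition of tonic hind-limb extension; quantal ED50 by Litchfield-Wilcoxon.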

The nature of series [2]: Lethal dose in mouse, in groups of ten. The format is toxicity, organism-based. The settings on record: in vivo.
Series [3] is filed under the species Mus musculus. Kind of series: Mouse behavior activity was determined; Stimulant Weak. The format is functional, organism-based. The gist of the method: (§2)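 Male Simonsen (ICR) fBR mice, 18-24 g, groups of three, given 3, 10, 30, 100, 300 or 1000 mg/kg ip as aqueous solution and observed for behavioral profile; deaths followed up to 7 days.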
Series [4] can be described thus: HPLC capacity factor (k'). The series is classed as ADME.
For series [5], the species on record is Mus musculus. The series can be described thus: Righting ability was determined in mice before rapid rolling (unaroused). The format is functional. The gist of the method: (§3)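 Male Simonsen (ICR) fBR mice, 18-24 g, groups of ten, dosed with aqueous compound. Righting ability checked before (unaroused) and after (aroused) rapid rolling in the hand; ED50 by Litchfield-Wilcoxon method.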

The species named for series [6] is Mus musculus. The series can be described thus: Righting ability was determined in mice […] rapid rolling (aroused). The series is classed as functional. The gist of the method:
as §3

The species entered for series [7] is Mus musculus. The series can be described thus: Mouse behavior activity was determined; Depressant-Stimulant. The series is classed as functional, organism-based. The gist of the method:
as §2

The species entered for series [8] is Mus musculus. Kind of series: Compound was evaluated for maximal electroshock antagonism (MES) against mice;I= Inactive. The series is classed as functional, organism-based. The gist of the method: as §1
For series [9], the species on record is Mus musculus. Kind of series: Evaluated for antagonism of reserpine induced hypothermia. The series is classed as functional. The gist of the method:
(§4)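 Male HLa (ICR) BR mice, 18-24 g, in groups of eight; reserpine 5 mg/kg ip given 2 h before oral test compound as aqueous solution. Rectal temperature taken hourly; 1-4-h hypothermia assessed by analysis of variance.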

The species named for series [10] is Mus musculus. Kind of series: Mouse behavior activity was determined; Depressant. The series is classed as functional, organism-based. The gist of the method:
as §2

Series [11] is filed under the species Mus musculus. Kind of series: Inhibition of radioactive NE [3H]norepinephrine uptake into mouse heart. The series is classed as functional. The gist of the method:
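Mice dosed ip (aqueous solution) before iv [3H]NE; hearts removed 3 h after label, washed, weighed, dissolved in Protosol and counted as dpm per mg tissue. Dose-response from linear regression.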

For series [12], the species on record is Rattus norvegicus. Kind of series: Inhibition of the 5-HT [14C]5-HT) uptake by rat brain slices In vitro. The series is classed as functional. The gist of the method:
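Rat cerebral cortex slices, 5 mg tissue per mL Krebs-Henseleit buffer, incubated at 37 °C with [3H]NE or [14C]5-HT; blanks at 4 °C, undosed controls. Stopped after 20 min by filtration; slice radioactivity counted; IC50 from linear regression of uptake inhibition.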

Series [13] has as its system Mus musculus. The series can be described thus: Reserpine hypothermia antagonism in mouse administered perorally with 5 mg/kg of reserpine 2 hour prior to test compound administration. The format is functional. The note with it: route oral.
The species named for series [14] is Mus musculus. Kind of series: Compound was evaluated for maximal electroshock antagonism (MES) against mice; Inactive. The format is functional, organism-based. The gist of the method:
as §1
On the technique in general: In the maximal electroshock model the usual endpoint is tonic extension of the hind limbs.

For series [15], the species on record is Rattus norvegicus. The series can be described thus: Inhibition of the NE [3H]Norepinephrine uptake by rat brain slices In vitro. The series is classed as functional.
Series [16] is filed under the species Mus musculus. The series can be described thus: Compound was evaluated for antagonism of reserpine induced hypothermia;. 5-2.5 excessive variability. The series is classed as functional, organism-based. The gist of the method:
as §4

In series [17] the test system is Mus musculus. Kind of series: Compound was evaluated in vivo for reserpine hypothermia after oral administration in mouse. The series is classed as functional. The gist of the method:
as §4

For series [18], the species on record is Mus musculus. The series can be described thus: Righting ability was determined in mice after rapid rolling (aroused). The format is functional. The gist of the method:
as §3

Series [19] is filed under the species Mus musculus. Kind of series: Mouse behavior activity was determined;D= Depressant. The format is functional, organism-based.
The test system of series [20] is Mus musculus. Kind of series: Compound was evaluated for maximal electroshock antagonism (MES) against mice; Inactive at 30 mg/kg. The series is classed as functional, organism-based. More on the design: dose 30 mg/kg. The gist of the method:
as §1

In series [21] the test system is Mus musculus. The series can be described thus: Evaluated in vivo for reserpine hypothermia after oral administration in mouse. Minimum active dose was reported; Inactive. The format is functional, organism-based. The gist of the method: as §4
The species named for series [22] is Mus musculus. Kind of series: Compound was evaluated for antagonism of reserpine induced hypothermia. The format is functional. The gist of the method:
as §4

The species named for series [23] is Mus musculus. Kind of series: Mouse behavior activity was determined; Dwk=Depressant Weak. The series is classed as functional, organism-based. The gist of the method:
as §2

In series [24] the test system is Mus musculus. The series can be described thus: Evaluated in vivo for reserpine hypothermia after oral administration in mouse. Minimum active dose was reported; 10-30% reduction. The format is functional, organism-based. The gist of the method:
as §4

The species named for series [25] is Mus musculus. Kind of series: Evaluated for antagonism of reserpine induced hypothermia;I= Inactive. The series is classed as functional, organism-based. The gist of the method:
as §4

The species entered for series [26] is Mus musculus. The series can be described thus: Mouse behavior activity was determined; Dwk= Depressant Weak. The format is functional, organism-based. The gist of the method:
as §2

For series [27], the species on record is Mus musculus. The series can be described thus: Compound was evaluated for maximal electroshock antagonism (MES) against mice; Inactive. The format is functional, organism-based. The gist of the method: as §1
The species named for series [28] is Mus musculus. Kind of series: Compound was evaluated for antagonism of reserpine induced hypothermia;I= Inactive. The format is functional, organism-based. The gist of the method: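 Male HLa (ICR) BR mice (18-24 g), groups of eight, dosed ip with 5 mg/kg reserpine 2 h before oral test compound given as aqueous solution. Rectal temperature measured hourly; 1-4-h thermia assessed by analysis of variance.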

Series [29] relates to Mus musculus. The series can be described thus: Compound was evaluated in vivo for reserpine hypothermia after oral administration in mouse. Minimum active dose was reported; 10-30% reduction. The series is classed as functional, organism-based. The gist of the method:
as §4

For series [30], the species on record is Mus musculus. The series can be described thus: Mouse behavior activity was determined; Depressant. The format is functional, organism-based. The gist of the method:
as §2

Series [31] is filed under the species Mus musculus. Kind of series: Compound was evaluated for antagonism of reserpine induced hypothermia; I=inactive. The format is functional, organism-based. The gist of the method: as §4
The species entered for series [32] is Mus musculus. The series can be described thus: Mouse behavior activity was determined; Dwk=Depressant (Weak). The format is functional, organism-based. The gist of the method:
as §2

Series [33] has as its system Mus musculus. Kind of series: Compound was evaluated in vivo for reserpine hypothermia after oral administration in mouse. Minimum active dose was reported, with the percent reversal at 10 mg/kg; I=inactive. The format is functional, organism-based. More on the design: dose 10 mg/kg. The gist of the method: as §4
For series [34], the species on record is Mus musculus. The series can be described thus: Compound was evaluated for maximal electroshock antagonism (MES) against mice; I=inactive. The format is functional, organism-based. The gist of the method:
as §1

Broadly, the ED50 is the dose at which the effect has come halfway, by size or by number of responders. What is called LD50 is the dose at which mortality reaches 50%. Lower therefore signals greater toxicity. The term IC50 denotes the concentration that inhibits the measured activity by half. A high value points to a need for much substance.

Molecules are shown by their SMILES. Calls of active or inactive are those of the source. The rule behind the calls is not given here. Bounds are passed on as bounds.

In the case of `COC(=O)NC1=NC(c2ccccc2)C(C)N1` (stereo unspecified), in series [1], the ED50 is 90 mg/kg. In addition, in series [2], the LD50 was 200 mg/kg. The Mouse behavior activity result in [3] is given as “Stimulant Weak”. Moreover, the “Log k'” value in [4] stood at 0.15.

Regarding `CC(C)OC(=O)NC1=NC(c2ccccc2Cl)CN1C` (stereo unspecified), the Loss of righting reflex turned out to be 46 mg/kg in series [5] and 67 mg/kg in series [6]. In series [1], the 50% effect level (ED50) was put at a dose of 35 mg/kg. For the same compound, the LD50 in series [2] worked out at 700 mg/kg. The Mouse behavior activity result in [7] is reported as “Depressant-Stimulant”. Further, in series [4], the “Log k'” value is 1.08.

On to `CCOC(=O)NC1=NC(c2cccc(Br)c2)CN1` (stereo unspecified), for which the ED50 result in [8] was “inactive”. Further, the HYPO in series [9] is less than 0.5 mg/kg. The “Log k'” value in [4] was determined as 0.77.

The compound `COC(=O)NC1=NC2(CCc3ccccc32)CN1` (stereo unspecified) registered a Loss of righting reflex in series [5] of 200 mg/kg. The same compound showed a 50% effective dose (ED50) in series [1] of 75 mg/kg. Besides, the LD50 in series [2] was found to be 700 mg/kg. For the same compound, the Mouse behavior activity result in series [10] is “Depressant”. Besides, the “Log k'” value in [4] is 0.3.

As for `NC1=NC(c2c(Cl)cccc2Cl)CN1` (stereo unspecified), the ED50 in series [11] came out at 6.5 mg/kg. For the same compound, the IC50 is 7.8 µM in [12] and 0.1 µM in series [15]. Further, in [2], the LD50 came out at 70 mg/kg. Besides, the Reserpine hypothermia in series [13] amounted to 0.15 mg/kg. The ED50 result in series [14] was “inactive”. Also, the HYPO in series [9] was less than 0.5 mg/kg.

As for `COC(=O)NC1=NC(c2cccc(C)c2)CN1` (stereo unspecified), the HYPO result in series [16] is reported as “excessive variability”. The Loss of righting reflex in series [5] is 100 mg/kg; in series [18], 157 mg/kg. Besides, the ED50 was determined as 100 mg/kg in series [1] and 51 mg/kg in [17]. In addition, in series [2], the LD50 was 500 mg/kg. Besides, the Mouse behavior activity entry in series [19] is given as “Depressant”. In series [4], the “Log k'” value came to 0.26.

As for `CCOC(=O)NC1=NC(c2cccc(F)c2)CN1C` (stereo unspecified), the ED50 result in series [20] and in series [21] was “inactive” each time. The HYPO in series [22] is less than 0.5 mg/kg. Further, in series [4], the “Log k'” value came to 0.51.

Turning to `CCOC(=O)NC1=NC(c2ccc(C(C)C)cc2)CN1` (stereo unspecified), the Mouse behavior activity entry in [23] is “Depressant - weak”. In series [2], this compound had an LD50 of 200 mg/kg. Further, the median effective dose (ED50) in series [24] is given as 10-30% reduction. Also, in [14], the ED50 result was “inactive”. Besides, the “Log k'” value in series [4] came out at 1.3. Further, in series [25], the HYPO result was “inactive”.

As to `CC(C)COC(=O)NC1=NC(c2ccccc2)CN1` (stereo unspecified), the Mouse behavior activity result in series [26] was “Depressant”. The ED50 result in series [27] was “inactive”. Further, the LD50 in series [2] amounted to 700 mg/kg. In addition, in [28], the HYPO entry is “inactive”. Further, the “Log k'” value in series [4] is recorded as 0.94. Besides, in [29], the ED50 is 10-30% reduction.

As to `COC(=O)NC1=NC(c2ccccc2Cl)CN1C` (stereo unspecified), the Loss of righting reflex in [5] is 49 mg/kg; in series [6], 92 mg/kg. This compound came in with an ED50 in series [1] of 28 mg/kg. In series [2], this compound had an LD50 of 238 mg/kg. Moreover, the Mouse behavior activity result in series [30] is on record as “Depressant”. For the same compound, the “Log k'” value in [4] turned out to be 0.51.

With `COC(=O)NC1=NC(c2ccc(OC(C)=O)cc2)CN1C` (stereo unspecified), the HYPO entry in series [31] is “inactive”. This compound also gave an LD50 in [2] of 700 mg/kg. The Mouse behavior activity entry in [32] is listed as “Depressant - weak”. Further, the ED50 result in [33] and in [34] was “inactive” each time. Moreover, the “Log k'” value in series [4] is 0.2.
